Laboratory results: EPA's CvTdb concentration-time database

How the values were obtained:
Rat [1] = test: concentration in urine after dosing; conditions: dosed: dibromoacetic acid, 40 mg/kg, oral, Male, F344
Rat [2] = test: concentration in urine after dosing; conditions: dosed: dibromoacetic acid, oral, Male, F344
Rat [3] = test: concentration in urine after dosing; conditions: dosed: dibromoacetic acid, 100 mg/kg, oral, Male, F344
Rat [4] = test: concentration in urine after dosing; conditions: dosed: dibromoacetic acid, 40 mg/kg, oral, Male, F344; remark: listed apart in the source
Rat [5] = test: concentration in urine after dosing; conditions: dosed: dibromoacetic acid, 100 mg/kg, oral, Male, F344; remark: listed apart in the source
Rat [6] = test: concentration in plasma after dosing; conditions: dosed: Phenolphthalein, 25 mg/kg, iv, Female, F344
Rat [7] = test: concentration in plasma after dosing; conditions: 5 min; dosed: Phenolphthalein; 25 mg/kg; iv; Male; F344
Rat [8] = test: concentration in plasma after dosing; conditions: dosed: Phenolphthalein, 25 mg/kg, iv, Female, F344; remark: listed apart in the source
Rat [9] = test: concentration in plasma after dosing; conditions: 4 h; dosed: Phenolphthalein; 25 mg/kg; iv; Male; F344
Rat [10] = test: concentration in plasma after dosing; conditions: dosed: Phenolphthalein, 25 mg/kg, iv, Female, F344; remark: listed apart in the source
Rat [11] = test: concentration in plasma after dosing; conditions: dosed: Phenolphthalein, 25 mg/kg, iv, Female, F344; remark: listed apart in the source
Rat [12] = test: concentration in plasma after dosing; conditions: 5 h; dosed: Phenolphthalein; 25 mg/kg; iv; Male; F344
Rat [13] = test: concentration in plasma after dosing; conditions: dosed: Phenolphthalein, 25 mg/kg, iv, Male, F344
Rat [14] = test: concentration in plasma after dosing; conditions: dosed: Phenolphthalein, 25 mg/kg, iv, Female, F344; remark: listed apart in the source
Rat [15] = test: concentration in plasma after dosing; conditions: dosed: Phenolphthalein, 25 mg/kg, iv, Female, F344; remark: listed apart in the source
Rat [16] = test: concentration in plasma after dosing; conditions: dosed: Phenolphthalein, 25 mg/kg, iv, F344
Rat [17] = test: concentration in plasma after dosing; conditions: dosed: Phenolphthalein, 25 mg/kg, iv, Male, F344; remark: listed apart in the source
Rat [18] = test: concentration in plasma after dosing; conditions: 3 h; dosed: Phenolphthalein; 25 mg/kg; iv; Male; F344
Rat [19] = test: concentration in plasma after dosing; conditions: dosed: Phenolphthalein, 25 mg/kg, iv, Female, F344; remark: listed apart in the source
Rat [20] = test: concentration in plasma after dosing; conditions: dosed: Phenolphthalein, 25 mg/kg, iv, Female, F344; remark: listed apart in the source
Rat [21] = test: concentration in plasma after dosing; conditions: 2.5 min; dosed: Phenolphthalein; 25 mg/kg; iv; Male; F344
Rat [22] = test: concentration in plasma after dosing; conditions: 16 h; dosed: Phenolphthalein; 25 mg/kg; iv; Female; F344
Rat [23] = test: concentration in plasma after dosing; conditions: 16 h; dosed: Phenolphthalein; 25 mg/kg; iv; Female; F344; remark: listed apart in the source
Rat [24] = test: concentration in plasma after dosing; conditions: 5 h; dosed: Phenolphthalein; 25 mg/kg; iv; Male; F344; remark: listed apart in the source
Rat [25] = test: concentration in plasma after dosing; conditions: 2.5 min; dosed: Phenolphthalein; 25 mg/kg; iv; Male; F344; remark: listed apart in the source
Rat [26] = test: concentration in plasma after dosing; conditions: 5 min; dosed: Phenolphthalein; 25 mg/kg; iv; Male; F344; remark: listed apart in the source
Rat [27] = test: concentration in plasma after dosing; conditions: 3 h; dosed: Phenolphthalein; 25 mg/kg; iv; Male; F344; remark: listed apart in the source
Rat [28] = test: concentration in plasma after dosing; conditions: dosed: Phenolphthalein, 25 mg/kg, iv, Female, F344; remark: listed apart in the source
Rat [29] = test: concentration in plasma after dosing; conditions: dosed: Phenolphthalein, 25 mg/kg, iv, Male, F344; remark: listed apart in the source
Rat [30] = test: concentration in plasma after dosing; conditions: dosed: Phenolphthalein, 25 mg/kg, iv, Female, F344; remark: listed apart in the source
Rat [31] = test: concentration in plasma after dosing; conditions: dosed: Phenolphthalein, 25 mg/kg, iv, Male, F344; remark: listed apart in the source
Rat [32] = test: concentration in plasma after dosing; conditions: dosed: Phenolphthalein, 25 mg/kg, iv, Female, F344; remark: listed apart in the source
Rat [33] = test: concentration in plasma after dosing; conditions: dosed: Phenolphthalein, 25 mg/kg, iv, Female, F344; remark: listed apart in the source
Rat [34] = test: concentration in plasma after dosing; conditions: dosed: Phenolphthalein, 25 mg/kg, iv, Female, F344; remark: listed apart in the source
Rat [35] = test: concentration in plasma after dosing; conditions: 1 h; dosed: Phenolphthalein; 25 mg/kg; iv; Male; F344
Rat [36] = test: concentration in plasma after dosing; conditions: dosed: Phenolphthalein, 25 mg/kg, iv, Female, F344; remark: listed apart in the source
rat [37] = test: concentration in blood after dosing; conditions: dosed: m-xylene, 5000 ppm, dermal, duration: 4 hr, male, F344
rat [38] = test: concentration in blood after dosing; conditions: dosed: m-xylene, 5000 ppm, dermal, duration: 4 hr, male, F344; remark: listed apart in the source
rat [39] = test: concentration in blood after dosing; conditions: dosed: m-xylene, 5000 ppm, dermal, duration: 4 hr, male, F344; remark: listed apart in the source
rat [40] = test: concentration in blood after dosing; conditions: dosed: m-xylene, 5000 ppm, dermal, duration: 4 hr, male, F344; remark: listed apart in the source
rat [41] = test: concentration in blood after dosing; conditions: dosed: m-xylene, 5000 ppm, dermal, duration: 4 hr, male, F344; remark: listed apart in the source
rat [42] = test: concentration in blood after dosing; conditions: dosed: m-xylene, 5000 ppm, dermal, duration: 4 hr, male, F344; remark: listed apart in the source
rat [43] = test: concentration in blood after dosing; negative times count back from the end of exposure; conditions: dosed: chloroform, 100 ppm, inhalation, duration: 360 min
human = test: amount in urine after dosing (umol); conditions: dosed: tert-amyl methyl ether, 38.4 ppm, inhalation, duration: 4 hr
Procedure, shortened: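 Points were largely digitised from plot screenshots with WebPlotDigitizer or otherwise copied from tables, and they remain in the units each source reported. They come from published in vivo toxicokinetic studies and two structured collections. Sampling and analytical methods follow each source and were often not reported.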

O=C(O)C(=O)O [Oxalic acid]
concentration in urine [ng/mL]
Conditions | 0 h | 2 h | 4 h | 8 h | 24 h | 48 h
Rat [1] | 63000 | – | – | 71100 | 99300 | 133000
Rat [3] | 63600 | 78100 | 108000 | 98200 | 103000 | 224000
Rat [4] | 63800 | 26200 | – | – | 88700 | 130000
Rat [5] | 53400 | – | 133000 | – | 68000 | 72600

concentration in urine [ng/mL], Rat [2]
Conditions | 0 h | 4 h | 8 h | 24 h | 48 h
40 mg/kg | 74600 | 52700 | 63500 | 89100 | 116000
100 mg/kg | 64800 | 105000 | – | 108000 | 154000

O=C1OC(c2ccc(O)cc2)(c2ccc(O)cc2)c2ccccc21 [Phenolphthalein]
Conditions | concentration in plasma [ng/mL]
Rat [6], 2.5 min | 167000
Rat [6], 20 h | 17.4
Rat [8], 5 h | 56.9
Rat [8], 10 h | 70.2
Rat [10], 2 h | 261
Rat [10], 8 h | 43.2
Rat [11], 1 h | 841
Rat [11], 6 h | 290
Rat [13], 2 h | 636
Rat [13], 8 h | 110
Rat [14], 1 h | 1400
Rat [14], 6 h | 392
Rat [15], 2.5 min | 164000
Rat [15], 20 h | 22
Rat [17], 2 h | 662
Rat [17], 8 h | 83.6
Rat [19], 4 h | 47.5
Rat [19], 7 h | 15.5
Rat [20], 5 min | 52100
Rat [20], 24 h | 23
Rat [28], 3 h | 153
Rat [28], 12 h | 26.7
Rat [29], 1 h | 2380
Rat [29], 6 h | 199
Rat [30], 3 h | 336
Rat [30], 12 h | 96
Rat [31], 4 h | 366
Rat [31], 7 h | 63
Rat [32], 5 min | 5180
Rat [32], 24 h | 69.4
Rat [33], 5 h | 58.5
Rat [33], 10 h | 17.4
Rat [34], 2 h | 261
Rat [34], 8 h | 46.7
Rat [36], 4 h | 127
Rat [36], 7 h | 36.5

Conditions | concentration in plasma [ng/mL]
Rat [7] | 58300
Rat [9] | 25.1
Rat [12] | 19.1
Rat [18] | 561
Rat [21] | 219000
Rat [22] | 24.5
Rat [23] | 20.3
Rat [24] | 552
Rat [25] | 216000
Rat [26] | 58500
Rat [27] | 94.5
Rat [35] | 1990

concentration in plasma [ng/mL], Rat [16]
Conditions | Female | Male
1 h | 1090 | 1790
2 h | 259 | 592
2.5 min | 115000 | 195000
3 h | 290 | 43.2
4 h | 173 | 317
5 h | 105 | 691
5 min | 52300 | 51000
6 h | 89.9 | 59.4
7 h | 56.9 | 248
8 h | 32.4 | 274
10 h | 45.5 | 42.3
12 h | 98.5 | –
16 h | 120 | 20.2
20 h | 18.6 | –
24 h | 60.2 | –

Cc1cccc(C)c1 [m-xylene]
concentration in blood [ng/mL]
Conditions | rat [37] | rat [38] | rat [39] | rat [40] | rat [41] | rat [42]
0.5 h | 154 | 154 | 3960 | 6020 | 5380 | 2860
1 h | 4110 | 5860 | 3790 | 7020 | 9470 | 2950
2 h | 4350 | 3840 | 25600 | 3450 | 12100 | 8160
3 h | 8850 | 3760 | 5950 | 9500 | 15900 | 8020
4 h | 10500 | 5030 | 9940 | 11400 | 16700 | 9030

ClC(Cl)Cl [chloroform]
rat [43]
Conditions | concentration in blood [µg/g]
0.4971 h | 0.55
2.006 h | 0.151

rat [43], during exposure
Conditions | concentration in blood [µg/g]
-31 s | 1.02
-5.747 h | 0.18
-5.503 h | 1.05
-4.997 h | 1.05
-3 h | 1.25

CC(C)(O)CC(=O)O [3-hydroxy-3-methyl-butyrate]
human
Conditions | amount in urine
6.255 h | 52.2
12.14 h | 81.7
18.19 h | 45.7
24.05 h | 43.6
30.19 h | 32.9
36.26 h | 24.2
42.12 h | 11.1
48.2 h | 19.7
305 s | 19.7
